Reference: ChEMBL document CHEMBL4118058, “Amino Acid Conjugated Anthraquinones from the Marine-Derived Fungus Penicillium sp. SCSIO sof101” (J Nat Prod, 2017)
Calls of active or inactive are those of the source. The calls are words filed in the database; no cut-off is given here.

Legend:
Jurkat [1] = assay: Cytotoxicity against human Jurkat T cells assessed as reduction in cell viability after 72 hrs by alamar blue assay; type: cell-based
Outline: (§1)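 Cells seeded at 2 × 10^4 cells/well and exposed to compound for 72 h. DMSO was the negative control and doxorubicin the positive control. AlamarBlue (1:10 dilution) was then added for 4 h at 37 °C, and absorbance was read at 590 nm.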

K562 = assay: Cytotoxicity against human K562 cells assessed as reduction in cell viability after 72 hrs by alamar blue assay; type: cell-based; conditions: K562, 72 h; outline: as §1
HeLa = assay: Cytotoxicity against human HeLa cells assessed as reduction in cell viability after 72 hrs by alamar blue assay; type: cell-based; outline: as §1
Jurkat [2] = assay: Anti-inflammatory activity in PMA/ionomycin stimulated human Jurkat T cells assessed as reduction in IL-2 secretion at 20 uM preincubated for 20 mins followed by PMA/ionomycin stimulation measured after 12 hrs by ELISA; type: functional, cell-based
Outline: (§2)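 Jurkat T cells seeded at 1 × 10^5 cells/well and pretreated with compound for 20 min, then stimulated with PMA (40 nM) plus ionomycin (1 μM) for 12 h at 37 °C. DMSO was the negative control and FK506 (100 nM) the positive control. IL-2 in 100 μL supernatant was measured by sandwich ELISA with streptavidin detector and TMB substrate, read at 450 nm.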

Jurkat [3] = assay: Anti-inflammatory activity in PMA/ionomycin stimulated human Jurkat T cells assessed as reduction in IL-2 secretion preincubated for 20 mins followed by PMA/ionomycin stimulation measured after 12 hrs by ELISA; type: functional, cell-based; outline: as §2

| Structure (SMILES) | IC50 (Jurkat [1]) | IC50 (K562) | IC50 (HeLa) | Activity (Jurkat [2]) | IC50 (Jurkat [3]) |
| --- | --- | --- | --- | --- | --- |
| O=C1c2cc(CO)cc(O)c2C(=O)c2c1cc(O)c(Cl)c2O | > 10 µM | > 10 µM | > 10 µM |  |  |
| CCC(C)[C@H](NC(=O)c1cc(O)c2c(c1)C(=O)c1cc(O)c(Cl)c(O)c1C2=O)C(=O)O (some centres undefined) | > 10 µM | > 10 µM | > 10 µM | Active |  |
| CCC(C)[C@H](NC(=O)c1cc(O)c2c(c1)C(=O)c1cc(O)cc(O)c1C2=O)C(=O)O (some centres undefined) | > 10 µM | > 10 µM | > 10 µM | Active | 5.4 µM |
| CC(C)C[C@H](NC(=O)c1cc(O)c2c(c1)C(=O)c1cc(O)c(Cl)c(O)c1C2=O)C(=O)O | > 10 µM | > 10 µM | > 10 µM | Active |  |
| O=C(O)c1cc(O)c2c(c1)C(=O)c1cc(O)cc(O)c1C2=O [EMODIC ACID] | > 10 µM | > 10 µM | > 10 µM | Active |  |
| C[C@H](NC(=O)c1cc(O)c2c(c1)C(=O)c1cc(O)cc(O)c1C2=O)C(=O)O | > 10 µM | > 10 µM | > 10 µM | Active |  |
| COC(=O)[C@@H](NC(=O)c1cc(O)c2c(c1)C(=O)c1cc(O)cc(O)c1C2=O)C(C)C | > 10 µM | > 10 µM | > 10 µM | Active | 4.1 µM |
| CC(C)[C@H](NC(=O)c1cc(O)c2c(c1)C(=O)c1cc(O)cc(O)c1C2=O)C(=O)O | > 10 µM | > 10 µM | > 10 µM | Active |  |
| C=CC[C@@H]1/C=C(\C)C[C@H](C)C[C@H](OC)[C@H]2O[C@@](O)(C(=O)C(=O)N3CCCC[C@H]3C(=O)O[C@H](/C(C)=C/[C@@H]3CC[C@@H](O)[C@H](OC)C3)[C@H](C)[C@@H](O)CC1=O)[C@H](C)C[C@@H]2OC [TACROLIMUS ANHYDROUS] |  |  |  |  | 5.8 µM |
| CC(C)[C@H](NC(=O)c1cc(O)c2c(c1)C(=O)c1cc(O)c(Cl)c(O)c1C2=O)C(=O)O | > 10 µM | > 10 µM | > 10 µM | Active | 5.1 µM |
| CCC(C)[C@H](NC(=O)c1cc(O)c2c(c1)C(=O)c1cc(O)cc(O)c1C2=O)C(=O)OC (some centres undefined) | > 10 µM | > 10 µM | > 10 µM | Active | 12 µM |
